Test results: ChEMBL document CHEMBL1154167, “Discovery of azetidinyl ketolides for the treatment of susceptible and multidrug resistant community-acquired respiratory tract infections” (J Med Chem, 2009)
≈ marks a conversion by molar mass, not a printed value.

Tests used:
Streptococcus pneumoniae [1] = assay: Antibacterial activity against multidrug-susceptible Streptococcus pneumoniae 1016 by NCCLS method; assay type: functional
Streptococcus pneumoniae [2] = assay: Antibacterial activity against multidrug-resistant Streptococcus pneumoniae 1095 harboring ermB gene by NCCLS method; assay type: functional
Streptococcus pneumoniae [3] = assay: Antibacterial activity against multidrug-resistant Streptococcus pneumoniae 1175 harboring mefA gene by NCCLS method; assay type: functional
Streptococcus pyogenes = assay: Antibacterial activity against multidrug-resistant Streptococcus pyogenes 1079 harboring ermB gene by NCCLS method; assay type: functional
Haemophilus influenzae [4] = assay: Antibacterial activity against multidrug-susceptible Haemophilus influenzae 1325 by NCCLS method; assay type: functional
[5] = Metabolic stability in human liver cytosol assessed as compound turnover at 1 uM in presence of aldehyde oxidase inhibitor raloxifene; assay type: ADME
Procedure, shortened: (§1)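 Human liver cytosol incubations, used as a readout of aldehyde oxidase metabolism, run with and without the AO inhibitor raloxifene.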

[6] = Metabolic stability in human liver microsomes assessed as hepatic extraction ratio at 1 uM; assay type: ADME, Microsome; conditions: read-out: ERH
Procedure, shortened: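 Human liver microsomes used to screen for metabolic clearance; the readout was the microsomal extraction ratio (ER).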

[7] = Metabolic stability in human liver cytosol assessed as compound turnover at 1 uM after 60 mins; assay type: ADME, tissue-based; conditions: 1 h; procedure, shortened: as §1
[8] = target: Voltage-gated inwardly rectifying potassium channel KCNH2 (Homo sapiens, UniProt Q12809); assay: Inhibition of human ERG by patch-clamp assay
Streptococcus pneumoniae [9] = assay: Antibacterial activity against multidrug-resistant Streptococcus pneumoniae 1095 harboring ermB infected in po dosed mouse respiratory tract model assessed as survival administered 18 hrs postinfection BID for 2 days measured on day 10 postinfection; assay type: functional; conditions: Streptococcus pneumoniae, 1095, po; read-out: PD50
Procedure, shortened: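 Murine respiratory tract infection model using S. pneumoniae 1095 (erm). Compounds were given orally. The outcome was the 50% protective dose (PD50), reported as (mg/kg)/dose.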

Haemophilus influenzae [10] = assay: Antibacterial activity against multidrug-susceptible Haemophilus influenzae 1325 infected in po dosed Mongolian gerbil otitis media model assessed as reduction of bacterial infection administered 18 hrs postinfection TID for 2 days measured on day 4 postinfection; assay type: functional; conditions: Haemophilus influenzae, 1325, po
Procedure, shortened: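 Gerbil otitis media model infected with H. influenzae 1325; compounds given orally. Efficacy expressed as ED50 in (mg/kg)/dose.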

Chain of Voltage-gated inwardly rectifying potassium channel KCNH2 (Q12809 whole entry): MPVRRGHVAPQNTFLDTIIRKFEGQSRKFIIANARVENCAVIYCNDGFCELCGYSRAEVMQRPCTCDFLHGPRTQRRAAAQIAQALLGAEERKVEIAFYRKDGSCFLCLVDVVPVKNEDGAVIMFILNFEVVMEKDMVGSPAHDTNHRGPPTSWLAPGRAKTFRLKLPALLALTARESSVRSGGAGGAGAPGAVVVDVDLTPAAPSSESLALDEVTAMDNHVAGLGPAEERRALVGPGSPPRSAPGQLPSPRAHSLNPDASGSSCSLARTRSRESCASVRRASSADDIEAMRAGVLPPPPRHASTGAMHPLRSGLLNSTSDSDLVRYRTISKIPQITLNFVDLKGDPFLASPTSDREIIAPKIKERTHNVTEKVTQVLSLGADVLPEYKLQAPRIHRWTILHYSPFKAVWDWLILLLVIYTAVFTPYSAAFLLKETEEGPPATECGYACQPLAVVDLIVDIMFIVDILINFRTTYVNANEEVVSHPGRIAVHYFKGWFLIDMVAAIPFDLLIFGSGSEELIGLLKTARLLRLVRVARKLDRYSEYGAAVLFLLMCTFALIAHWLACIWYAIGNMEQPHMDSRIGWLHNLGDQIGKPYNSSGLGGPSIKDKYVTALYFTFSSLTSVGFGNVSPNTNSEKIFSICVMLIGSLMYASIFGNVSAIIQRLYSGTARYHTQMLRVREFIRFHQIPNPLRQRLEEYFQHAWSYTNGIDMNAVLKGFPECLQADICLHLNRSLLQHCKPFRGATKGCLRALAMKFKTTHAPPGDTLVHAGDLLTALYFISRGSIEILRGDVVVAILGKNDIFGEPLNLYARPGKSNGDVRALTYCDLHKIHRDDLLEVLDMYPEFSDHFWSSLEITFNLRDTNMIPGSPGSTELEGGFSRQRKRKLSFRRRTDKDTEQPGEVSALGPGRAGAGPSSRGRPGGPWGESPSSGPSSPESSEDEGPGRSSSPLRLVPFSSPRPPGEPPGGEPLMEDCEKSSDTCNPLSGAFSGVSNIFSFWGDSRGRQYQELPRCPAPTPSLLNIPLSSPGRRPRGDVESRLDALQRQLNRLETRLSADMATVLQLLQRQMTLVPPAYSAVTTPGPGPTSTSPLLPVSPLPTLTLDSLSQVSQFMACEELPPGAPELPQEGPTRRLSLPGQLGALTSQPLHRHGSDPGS

CC[C@H]1OC(=O)[C@H](C)C(=O)[C@H](C)[C@@H](O[C@@H]2O[C@H](C)C[C@H](N(C)C)[C@H]2O)[C@](C)(O)C[C@@H](C)C(=O)[C@H](C)[C@H]2N(C3CN([C@@H](C)c4ccnc5ncccc45)C3)C(=O)O[C@]12C
MIC (Streptococcus pneumoniae [1]): ≤ 0.06 µg/mL | MIC (Streptococcus pneumoniae [2]): ≤ 0.06 µg/mL | MIC (Streptococcus pneumoniae [3]): 0.25 µg/mL (≈ 0.309 µM) | MIC (Streptococcus pyogenes): 16 µg/mL (≈ 19.8 µM) | MIC (Haemophilus influenzae [4]): 16 µg/mL (≈ 19.8 µM) | half-life at 1 µM [5]: < 120 min

CC[C@H]1OC(=O)[C@H](C)C(=O)[C@H](C)[C@@H](O[C@@H]2O[C@H](C)C[C@H](N(C)C)[C@H]2O)[C@](C)(O)C[C@@H](C)C(=O)[C@H](C)[C@H]2N(C3CN(Cc4c(O)cnc5cccnc45)C3)C(=O)O[C@]12C
MIC (Streptococcus pneumoniae [1]): ≤ 0.06 µg/mL | MIC (Streptococcus pneumoniae [2]): ≤ 0.06 µg/mL | MIC (Streptococcus pneumoniae [3]): ≤ 0.06 µg/mL | MIC (Streptococcus pyogenes): 0.5 µg/mL (≈ 0.616 µM) | MIC (Haemophilus influenzae [4]): 4 µg/mL (≈ 4.93 µM) | hepatic extraction ratio at 1 µM [6]: < 0.3 | Stability [7]: Stable | half-life at 1 µM [5]: < 120 min | IC50 [8]: 67 µM | ED50 (Streptococcus pneumoniae [9]): 26.8 mg/kg | ED50 (Haemophilus influenzae [10]): 53.6 mg/kg

CC[C@H]1OC(=O)[C@H](C)C(=O)[C@H](C)[C@@H](O[C@@H]2O[C@H](C)C[C@H](N(C)C)[C@H]2O)[C@](C)(OC)C[C@@H](C)C(=O)[C@H](C)[C@H]2N(CCCCn3cnc(-c4cccnc4)c3)C(=O)O[C@]12C [TELITHROMYCIN]
MIC (Streptococcus pneumoniae [1]): ≤ 0.06 µg/mL | MIC (Streptococcus pneumoniae [2]): ≤ 0.06 µg/mL | MIC (Streptococcus pneumoniae [3]): ≤ 0.06 µg/mL | MIC (Streptococcus pyogenes): 32 µg/mL (≈ 39.4 µM) | MIC (Haemophilus influenzae [4]): 4 µg/mL (≈ 4.93 µM) | hepatic extraction ratio at 1 µM [6]: 0.7 | Stability [7]: Stable | half-life at 1 µM [5]: < 120 min | IC50 [8]: 40 µM | ED50 (Streptococcus pneumoniae [9]): 31.2 mg/kg | ED50 (Haemophilus influenzae [10]): 37.5 mg/kg

CC[C@H]1OC(=O)[C@H](C)C(=O)[C@H](C)[C@@H](O[C@@H]2O[C@H](C)C[C@H](N(C)C)[C@H]2O)[C@](C)(O)C[C@@H](C)C(=O)[C@H](C)[C@H]2N(C3CN(Cc4ccnc5cccnc45)C3)C(=O)O[C@]12C
MIC (Streptococcus pneumoniae [1]): ≤ 0.06 µg/mL | MIC (Streptococcus pneumoniae [2]): ≤ 0.06 µg/mL | MIC (Streptococcus pneumoniae [3]): ≤ 0.06 µg/mL | MIC (Streptococcus pyogenes): 1 µg/mL (≈ 1.26 µM) | MIC (Haemophilus influenzae [4]): 8 µg/mL (≈ 10.1 µM) | hepatic extraction ratio at 1 µM [6]: 0.7 | Stability [7]: Stable | half-life at 1 µM [5]: < 120 min | IC50 [8]: 196 µM

CC[C@H]1OC(=O)[C@H](C)[C@@H](O[C@H]2C[C@@](C)(OC)[C@@H](O)[C@H](C)O2)[C@H](C)[C@@H](O[C@@H]2O[C@H](C)C[C@H](N(C)C)[C@H]2O)[C@](C)(OC)C[C@@H](C)C(=O)[C@H](C)[C@@H](O)[C@]1(C)O [CLARITHROMYCIN]
MIC (Streptococcus pneumoniae [1]): ≤ 0.06 µg/mL | MIC (Streptococcus pneumoniae [2]): > 64 µg/mL | MIC (Streptococcus pneumoniae [3]): 16 µg/mL (≈ 21.4 µM) | MIC (Streptococcus pyogenes): > 64 µg/mL | MIC (Haemophilus influenzae [4]): 16 µg/mL (≈ 21.4 µM) | half-life at 1 µM [5]: < 120 min | ED50 (Streptococcus pneumoniae [9]): > 100 mg/kg | ED50 (Haemophilus influenzae [10]): > 100 mg/kg

CC[C@H]1OC(=O)[C@H](C)C(=O)[C@H](C)[C@@H](O[C@@H]2O[C@H](C)C[C@H](N(C)C)[C@H]2O)[C@](C)(O)C[C@@H](C)C(=O)[C@H](C)[C@H]2N(C3CN(Cc4c(OC)cnc5ncccc45)C3)C(=O)O[C@]12C
MIC (Streptococcus pneumoniae [1]): ≤ 0.06 µg/mL | MIC (Streptococcus pneumoniae [2]): ≤ 0.06 µg/mL | MIC (Streptococcus pneumoniae [3]): ≤ 0.06 µg/mL | MIC (Streptococcus pyogenes): ≤ 0.06 µg/mL | MIC (Haemophilus influenzae [4]): 8 µg/mL (≈ 9.69 µM) | hepatic extraction ratio at 1 µM [6]: 0.8 | half-life at 1 µM [5]: < 120 min

CC[C@H]1OC(=O)[C@H](C)C(=O)[C@H](C)[C@@H](O[C@@H]2O[C@H](C)C[C@H](N(C)C)[C@H]2O)[C@](C)(O)C[C@@H](C)C(=O)[C@H](C)[C@H]2N(C3CN(Cc4c(O)cnc5ncccc45)C3)C(=O)O[C@]12C
MIC (Streptococcus pneumoniae [1]): ≤ 0.06 µg/mL | MIC (Streptococcus pneumoniae [2]): ≤ 0.06 µg/mL | MIC (Streptococcus pneumoniae [3]): ≤ 0.06 µg/mL | MIC (Streptococcus pyogenes): 0.25 µg/mL (≈ 0.308 µM) | MIC (Haemophilus influenzae [4]): 4 µg/mL (≈ 4.93 µM) | hepatic extraction ratio at 1 µM [6]: < 0.3 | Stability [7]: Unstable | half-life at 1 µM [5]: < 120 min | IC50 [8]: 140 µM

CC[C@H]1OC(=O)[C@H](C)C(=O)[C@H](C)[C@@H](O[C@@H]2O[C@H](C)C[C@H](N(C)C)[C@H]2O)[C@](C)(O)C[C@@H](C)C(=O)[C@H](C)[C@H]2N(C3CN(Cc4cccc5nc[nH]c45)C3)C(=O)O[C@]12C
MIC (Streptococcus pneumoniae [1]): ≤ 0.06 µg/mL | MIC (Streptococcus pneumoniae [2]): 0.125 µg/mL (≈ 0.159 µM) | MIC (Streptococcus pneumoniae [3]): 0.5 µg/mL (≈ 0.638 µM) | MIC (Streptococcus pyogenes): 8 µg/mL (≈ 10.2 µM) | MIC (Haemophilus influenzae [4]): 8 µg/mL (≈ 10.2 µM) | half-life at 1 µM [5]: < 120 min

CC[C@H]1OC(=O)[C@H](C)C(=O)[C@H](C)[C@@H](O[C@@H]2O[C@H](C)C[C@H](N(C)C)[C@H]2O)[C@](C)(O)C[C@@H](C)C(=O)[C@H](C)[C@H]2N(C3CN(Cc4ccnc5ncccc45)C3)C(=O)O[C@]12C
MIC (Streptococcus pneumoniae [1]): ≤ 0.06 µg/mL | MIC (Streptococcus pneumoniae [2]): ≤ 0.06 µg/mL | MIC (Streptococcus pneumoniae [3]): 0.12 µg/mL (≈ 0.151 µM) | MIC (Streptococcus pyogenes): 1 µg/mL (≈ 1.26 µM) | MIC (Haemophilus influenzae [4]): 4 µg/mL (≈ 5.03 µM) | hepatic extraction ratio at 1 µM [6]: 0.6 | Stability [7]: Unstable | half-life at 1 µM [5]: < 120 min | IC50 [8]: 80 µM

CC[C@H]1OC(=O)[C@H](C)C(=O)[C@H](C)[C@@H](O[C@@H]2O[C@H](C)C[C@H](N(C)C)[C@H]2O)[C@](C)(O)C[C@@H](C)C(=O)[C@H](C)[C@H]2N(C3CN([C@H](C)c4ccnc5ncccc45)C3)C(=O)O[C@]12C
MIC (Streptococcus pneumoniae [1]): ≤ 0.06 µg/mL | MIC (Streptococcus pneumoniae [2]): ≤ 0.06 µg/mL | MIC (Streptococcus pneumoniae [3]): 0.25 µg/mL (≈ 0.309 µM) | MIC (Streptococcus pyogenes): 1 µg/mL (≈ 1.23 µM) | MIC (Haemophilus influenzae [4]): 4 µg/mL (≈ 4.94 µM) | hepatic extraction ratio at 1 µM [6]: 0.3 | Stability [7]: Unstable | half-life at 1 µM [5]: < 120 min | IC50 [8]: 43 µM | ED50 (Streptococcus pneumoniae [9]): 54.5 mg/kg | ED50 (Haemophilus influenzae [10]): 35.6 mg/kg
